Data reported in ChEMBL document CHEMBL4393701, “Appendix A. dithioloquinolinethiones as new potential multitargeted antibacterial and antifungal agents: Synthesis, biological evaluation and molecular docking studies” (2019).
Values after ≈ are worked out from the molar mass of the structure shown.

Key:
Staphylococcus aureus [1] = test: Antibacterial activity against Staphylococcus aureus ATCC 6538 after 24 hrs by iodonitrotetrazolium chloride dye based microdilution method; assay type: functional; settings: ATCC 6538, 24 h
Outline: (§1)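 Fresh overnight cultures adjusted spectrophotometrically to 1×10^5 CFU/mL, giving 1.0×10^4 CFU per well in tryptic soy broth. Compounds were dissolved in 5% DMSO and tested at 0.001-1.0 mg/ml by serial dilution; 5% DMSO was the negative control. After 24 h at 37 °C, 0.2 mg/mL INT solution was added for 30 min at 37 °C and OD read at 655 nm. MIC is the lowest concentration giving significant growth inhibition versus the positive control. Duplicates, repeated three times.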

Micrococcus flavus [2] = test: Bactericidal activity against Micrococcus flavus ATCC 10240 incubated for 24 hrs followed by re-plating on tryptic soy broth; assay type: functional; settings: ATCC 10240, 24 h
Outline: (§2)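 Bacteria were grown in tryptic soy broth, 1.0×10^4 CFU per well, with compounds in 5% DMSO at 0.001-1.0 mg/ml for 24 h at 37 °C. Then 10 µL was subcultured into fresh TSB. MBC is the lowest concentration showing no growth after subculture, taken as 99.5% kill of the original inoculum. Duplicates, repeated three times.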

Bacillus cereus [3] = test: Bactericidal activity against Bacillus cereus clinical isolate incubated for 24 hrs followed by re-plating on tryptic soy broth; assay type: functional; outline: as §2
Trichoderma viride [4] = test: Antifungal activity against Trichoderma viride IAM 5061 after 72 hrs by microdilution technique; assay type: functional; settings: IAM 5061, 72 h
Outline: (§3)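 Spores were washed off malt agar with 0.85% saline containing 0.1% Tween 80 and adjusted to about 1.0×10^5 per well. Compounds in 5% DMSO were serially diluted (0.001-1.0 mg/ml) in malt broth with inoculum. Plates were shaken at 160 rpm for 72 h at 28 °C. MIC is the lowest concentration without visible growth under a binocular microscope. Three independent experiments in duplicate.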

Aspergillus versicolor [5] = test: Fungicidal activity against Aspergillus versicolor ATCC 11730 incubated for 72 hrs followed by sub-culturing on broth malt medium and measured after 72 hrs; assay type: functional; settings: ATCC 11730, 72 h
Outline: (§4)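 After 72 h exposure in malt broth, 2 µL from test wells was subcultured into wells holding 100 µL broth and incubated a further 72 h at 28 °C. MFC is the lowest concentration with no visible growth, taken as 99.5% kill of the original inoculum. Three independent experiments in duplicate.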

Trichoderma viride [6] = test: Fungicidal activity against Trichoderma viride IAM 5061 incubated for 72 hrs followed by sub-culturing on broth malt medium and measured after 72 hrs; assay type: functional; settings: IAM 5061, 72 h; outline: as §4
Enterobacter cloacae [7] = test: Antibacterial activity against Enterobacter cloacae clinical isolate after 24 hrs by iodonitrotetrazolium chloride dye based microdilution method; assay type: functional; outline: as §1
Salmonella typhimurium [8] = test: Bactericidal activity against Salmonella typhimurium ATCC 13311 incubated for 24 hrs followed by re-plating on tryptic soy broth; assay type: functional, Salmonella enterica subsp. enterica serovar Typhimurium; settings: Salmonella enterica, ATCC 13311, 24 h; outline: as §2
Aspergillus ochraceus [9] = test: Antifungal activity against Aspergillus ochraceus ATCC 12066 after 72 hrs by microdilution technique; assay type: functional; settings: ATCC 12066, 72 h; outline: as §3
Escherichia coli [10] = test: Antibacterial activity against Escherichia coli ATCC 35210 after 24 hrs by iodonitrotetrazolium chloride dye based microdilution method; assay type: functional; settings: ATCC 35210, 24 h; outline: as §1
Penicillium cyclopium [11] = test: Antifungal activity against Penicillium verrucosum var. cyclopium food isolate after 72 hrs by microdilution technique; assay type: functional; outline: as §3
Aspergillus fumigatus [12] = test: Fungicidal activity against Aspergillus fumigatus ATCC 1022 incubated for 72 hrs followed by sub-culturing on broth malt medium and measured after 72 hrs; assay type: functional; settings: ATCC 1022, 72 h; outline: as §4
Aspergillus versicolor [13] = test: Antifungal activity against Aspergillus versicolor ATCC 11730 after 72 hrs by microdilution method; assay type: functional; settings: ATCC 11730, 72 h; outline: as §3
Penicillium ochrochloron [14] = test: Antifungal activity against Penicillium ochrochloron ATCC 9112 after 72 hrs by microdilution technique; assay type: functional; settings: ATCC 9112, 72 h; outline: as §3
Micrococcus flavus [15] = test: Antibacterial activity against Micrococcus flavus ATCC 10240 after 24 hrs by iodonitrotetrazolium chloride dye based microdilution method; assay type: functional; settings: ATCC 10240, 24 h; outline: as §1
Pseudomonas aeruginosa [16] = test: Antibacterial activity against Pseudomonas aeruginosa ATCC 27853 after 24 hrs by iodonitrotetrazolium chloride dye based microdilution method; assay type: functional; settings: ATCC 27853, 24 h; outline: as §1
[17] = Antifungal activity against Penicillium funiculosum ATCC 36839 after 72 hrs by microdilution technique; assay type: functional; settings: Talaromyces pinophilus, ATCC 36839, 72 h; outline: as §3
[18] = Fungicidal activity against Penicillium funiculosum ATCC 36839 incubated for 72 hrs followed by sub-culturing on broth malt medium and measured after 72 hrs; assay type: functional; settings: Talaromyces pinophilus, ATCC 36839, 72 h; outline: as §4
Escherichia coli [19] = test: Bactericidal activity against Escherichia coli ATCC 35210 incubated for 24 hrs followed by re-plating on tryptic soy broth; assay type: functional; settings: ATCC 35210, 24 h; outline: as §2
Aspergillus niger [20] = test: Fungicidal activity against Aspergillus niger ATCC 6275 incubated for 72 hrs followed by sub-culturing on broth malt medium and measured after 72 hrs; assay type: functional; settings: ATCC 6275, 72 h; outline: as §4
Aspergillus niger [21] = test: Antifungal activity against Aspergillus niger ATCC 6275 after 72 hrs by microdilution technique; assay type: functional; settings: ATCC 6275, 72 h; outline: as §3
Staphylococcus aureus [22] = test: Bactericidal activity against Staphylococcus aureus ATCC 6538 incubated for 24 hrs followed by re-plating on tryptic soy broth; assay type: functional; settings: ATCC 6538, 24 h; outline: as §2
Penicillium cyclopium [23] = test: Fungicidal activity against Penicillium verrucosum var. cyclopium food isolate incubated for 72 hrs followed by sub-culturing on broth malt medium and measured after 72 hrs; assay type: functional; outline: as §4
Salmonella typhimurium [24] = test: Antibacterial activity against Salmonella typhimurium ATCC 13311 after 24 hrs by iodonitrotetrazolium chloride dye based microdilution method; assay type: functional, Salmonella enterica subsp. enterica serovar Typhimurium; settings: Salmonella enterica, ATCC 13311, 24 h; outline: as §1
Bacillus cereus [25] = test: Antibacterial activity against Bacillus cereus clinical isolate after 24 hrs by iodonitrotetrazolium chloride dye based microdilution assay; assay type: functional; outline: as §1
Enterobacter cloacae [26] = test: Bactericidal activity against Enterobacter cloacae incubated for 24 hrs followed by re-plating on tryptic soy broth; assay type: functional; outline: as §2
Listeria monocytogenes [27] = test: Antibacterial activity against Listeria monocytogenes NCTC 7973 after 24 hrs by iodonitrotetrazolium chloride dye based microdilution method; assay type: functional; settings: NCTC 7973, 24 h; outline: as §1
Pseudomonas aeruginosa [28] = test: Bactericidal activity against Pseudomonas aeruginosa ATCC 27853 incubated for 24 hrs followed by re-plating on tryptic soy broth; assay type: functional; settings: ATCC 27853, 24 h; outline: as §2
Aspergillus fumigatus [29] = test: Antifungal activity against Aspergillus fumigatus ATCC 1022 after 72 hrs by microdilution technique; assay type: functional; settings: ATCC 1022, 72 h; outline: as §3
Penicillium ochrochloron [30] = test: Fungicidal activity against Penicillium ochrochloron ATCC 9112 incubated for 72 hrs followed by sub-culturing on broth malt medium and measured after 72 hrs; assay type: functional; settings: ATCC 9112, 72 h; outline: as §4
Listeria monocytogenes [31] = test: Bactericidal activity against Listeria monocytogenes NCTC 7973 incubated for 24 hrs followed by re-plating on tryptic soy broth; assay type: functional; settings: NCTC 7973, 24 h; outline: as §2
Aspergillus ochraceus [32] = test: Fungicidal activity against Aspergillus ochraceus ATCC 12066 incubated for 72 hrs followed by sub-culturing on broth malt medium and measured after 72 hrs; assay type: functional; settings: ATCC 12066, 72 h; outline: as §4

Compound | MIC (Staphylococcus aureus [1]) [µM] | MBC (Micrococcus flavus [2]) [µM] | MBC (Bacillus cereus [3]) [µM] | MIC (Trichoderma viride [4]) [×10⁻² mM] | MFC (Aspergillus versicolor [5]) [×10⁻² mM] | MFC (Trichoderma viride [6]) [×10⁻² mM] | MIC (Enterobacter cloacae [7]) [µM] | MBC (Salmonella typhimurium [8]) [µM] | MIC (Aspergillus ochraceus [9]) [×10⁻² mM] | MIC (Escherichia coli [10]) [µM] | MIC (Penicillium cyclopium [11]) [×10⁻² mM] | MFC (Aspergillus fumigatus [12]) [×10⁻² mM] | MIC (Aspergillus versicolor [13]) [×10⁻² mM] | MIC (Penicillium ochrochloron [14]) [×10⁻² mM] | MIC (Micrococcus flavus [15]) [µM] | MIC (Pseudomonas aeruginosa [16]) [µM] | MIC [17] [×10⁻² mM] | MFC [18] [×10⁻² mM] | MBC (Escherichia coli [19]) [µM] | MFC (Aspergillus niger [20]) [×10⁻² mM] | other results
CCOc1ccc2c(c1)-c1c(ssc1=S)C(C)(C)N2 | 29.5 (≈ 9.13 µg/mL) | 59 (≈ 18.3 µg/mL) | 59 (≈ 18.3 µg/mL) | 1.18 | 11.8 | 2.95 | 29.5 (≈ 9.13 µg/mL) | 59 (≈ 18.3 µg/mL) | 11.8 | 29.5 (≈ 9.13 µg/mL) | 8.85 | 11.8 | 5.9 | 0.79 | 29.5 (≈ 9.13 µg/mL) | 29.5 (≈ 9.13 µg/mL) | 11.8 | 23.6 | 59 (≈ 18.3 µg/mL) | 11.8 | MIC (Aspergillus niger [21]): 4.32 ×10⁻² mM; MBC (Staphylococcus aureus [22]): 59 µM (≈ 18.3 µg/mL); MFC (Penicillium cyclopium [23]): 23.6 ×10⁻² mM; MIC (Salmonella typhimurium [24]): 29.5 µM (≈ 9.13 µg/mL); MIC (Bacillus cereus [25]): 29.5 µM (≈ 9.13 µg/mL); MBC (Enterobacter cloacae [26]): 59 µM (≈ 18.3 µg/mL); MIC (Listeria monocytogenes [27]): 29.5 µM (≈ 9.13 µg/mL); MBC (Pseudomonas aeruginosa [28]): 59 µM (≈ 18.3 µg/mL); MIC (Aspergillus fumigatus [29]): 5.9 ×10⁻² mM; MFC (Penicillium ochrochloron [30]): 1.57 ×10⁻² mM; MBC (Listeria monocytogenes [31]): 59 µM (≈ 18.3 µg/mL); MFC (Aspergillus ochraceus [32]): 23.6 ×10⁻² mM
CC1(C)c2ssc(=S)c2-c2ccccc2N1C(=O)CN1C(=O)CCC1=O | 37.1 (≈ 15 µg/mL) | 74.2 (≈ 30 µg/mL) | 74.2 (≈ 30 µg/mL) | 1.48 | 29.7 | 1.98 | 37.1 (≈ 15 µg/mL) | 74.2 (≈ 30 µg/mL) | 14.8 | 37.1 (≈ 15 µg/mL) | 14.8 | 14.8 | 14.8 | 0.99 | 37.1 (≈ 15 µg/mL) | 37.1 (≈ 15 µg/mL) | 11.1 | 29.7 | 74.2 (≈ 30 µg/mL) | 14.8 | MIC (Aspergillus niger [21]): 7.42 ×10⁻² mM; MBC (Staphylococcus aureus [22]): 74.2 µM (≈ 30 µg/mL); MFC (Penicillium cyclopium [23]): 29.7 ×10⁻² mM; MIC (Salmonella typhimurium [24]): 37.1 µM (≈ 15 µg/mL); MIC (Bacillus cereus [25]): 37.1 µM (≈ 15 µg/mL); MBC (Enterobacter cloacae [26]): 74.2 µM (≈ 30 µg/mL); MIC (Listeria monocytogenes [27]): 37.1 µM (≈ 15 µg/mL); MBC (Pseudomonas aeruginosa [28]): 74.2 µM (≈ 30 µg/mL); MIC (Aspergillus fumigatus [29]): 11.1 ×10⁻² mM; MFC (Penicillium ochrochloron [30]): 1.98 ×10⁻² mM; MBC (Listeria monocytogenes [31]): 74.2 µM (≈ 30 µg/mL); MFC (Aspergillus ochraceus [32]): 29.7 ×10⁻² mM
